For one experiment, the target named is Cannabinoid receptor 2 (Homo sapiens, UniProt P34972). Nature of the experiment: Displacement of [3H]WIN-55212-2 from human CB2 receptor expressed in CHOK1 cells by liquid scintillation spectrometry. Type of experiment: cell-based, CHO-K1. In outline:
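Membranes from CHO K-1 cells transfected with human CB2, prepared as for cerebellum. About 10 µg membrane incubated with radioligand and varied test concentrations in TME buffer plus 0.5% fatty-acid-free BSA, 1 h at 30 °C. Filtered through PEI-soaked GF/B filters. Nonspecific binding defined with 1 µM WIN55,212-2. IC50 by nonlinear regression, triplicates, three independent experiments.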

The target in a further experiment is Cannabinoid receptor 1 (Rattus norvegicus, UniProt P20272). Kind of experiment: Displacement of [3H]CP-55940 from CB1 receptor in Sprague-Dawley rat cerebellum by liquid scintillation spectrometry. In outline: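 Cerebella from male rats (200-300 g) homogenized in TME buffer (50 mM Tris-HCl, 1 mM EDTA, 3 mM MgCl2, pH 7.4), centrifuged 48000g 30 min at 4 °C. About 10 µg membrane incubated with radioligand and varied test concentrations in TME plus 0.5% fatty-acid-free BSA, 1 h at 30 °C. Filtered through PEI-soaked GF/B filters. […] IC50 by nonlinear regression, triplicates, three independent experiments.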
Cannabinoid receptor 1, sequence (P20272 whole entry): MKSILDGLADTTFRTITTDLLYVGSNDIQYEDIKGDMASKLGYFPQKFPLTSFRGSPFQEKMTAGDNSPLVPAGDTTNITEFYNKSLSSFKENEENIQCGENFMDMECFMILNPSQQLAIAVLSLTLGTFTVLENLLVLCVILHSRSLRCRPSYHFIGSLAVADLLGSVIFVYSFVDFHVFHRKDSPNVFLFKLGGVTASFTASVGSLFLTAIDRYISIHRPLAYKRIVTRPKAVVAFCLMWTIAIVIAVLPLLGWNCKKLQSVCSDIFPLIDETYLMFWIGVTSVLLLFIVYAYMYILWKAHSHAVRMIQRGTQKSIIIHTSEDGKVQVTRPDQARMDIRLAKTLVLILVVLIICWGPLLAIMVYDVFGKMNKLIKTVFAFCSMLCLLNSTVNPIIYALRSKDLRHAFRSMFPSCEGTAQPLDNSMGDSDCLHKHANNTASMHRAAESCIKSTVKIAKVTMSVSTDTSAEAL
Background: In a radioligand displacement assay an active substance lowers the binding of a labelled ligand.

Experiment [1] can be described thus: Selectivity ratio of IC50 for human CB2 receptor to IC50 for Sprague-Dawley rat CB1 receptor. In a few lines:
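Ratio of CB2 IC50 to CB1 IC50. Both come from radioligand competition on membranes incubated 1 h at 30 °C in TME/0.5% BSA: rat cerebellar membranes for CB1, human CB2-transfected CHO K-1 membranes for CB2. IC50 by nonlinear regression from three independent triplicate experiments.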

The test system of the next experiment is Mus musculus. Nature of the experiment: Reduction in body weight in diet-induced obese C57BL/6J mouse model at 10 mg/kg, po after 14 days. In kind it is functional. Also on record: scale not given: the % may be the effect or the level left. In outline: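 Male C57BL/6J DIO mice over 38 g, singly housed on a 12 h/12 h light/dark cycle with free access to food and water, habituated at least 7 days, tested during the light period. Compound dissolved fresh daily in deionized water with 10% DMSO, given orally at 10 mL/kg daily for 14 days. Vehicle controls n=5, treated groups n=6. Body weight recorded daily.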

SMILES strings stand for the structures.

Drawing on ChEMBL document CHEMBL1152292, “Biarylpyrazolyl oxadiazole as potent, selective, orally bioavailable cannabinoid-1 receptor antagonists for the treatment of obesity” (J Med Chem, 2008), this text covers IC50, Ratio IC50 and Activity for three molecules.

Cannabinoid receptor 2, sequence (P34972 whole entry): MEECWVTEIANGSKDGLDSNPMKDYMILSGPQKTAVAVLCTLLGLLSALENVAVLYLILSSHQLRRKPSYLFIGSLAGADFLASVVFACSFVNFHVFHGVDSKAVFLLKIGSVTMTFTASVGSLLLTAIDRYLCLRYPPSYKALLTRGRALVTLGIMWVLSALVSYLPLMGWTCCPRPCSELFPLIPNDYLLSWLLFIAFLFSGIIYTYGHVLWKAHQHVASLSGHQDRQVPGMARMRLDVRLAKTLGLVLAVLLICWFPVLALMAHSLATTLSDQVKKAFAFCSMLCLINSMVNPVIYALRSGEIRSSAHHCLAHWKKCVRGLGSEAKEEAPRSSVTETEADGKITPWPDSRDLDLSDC

Regarding `FC(F)(F)C1(c2nnc(-c3nn(-c4ccc(Cl)cc4Cl)c(-c4ccc(Br)cc4)c3Cn3cncn3)o2)CC1`, the IC50 on Cannabinoid receptor 2 was found to be 948 nM; at Cannabinoid receptor 1, 0.93 nM. In addition, in experiment [1], the Ratio IC50 came out at 1020. This molecule returned an Activity in the experiment with Mus musculus of 29.3%.

Turning to `FC(F)(F)C1(c2nnc(-c3nn(-c4ccc(Cl)cc4Cl)c(-c4ccc(Cl)cc4)c3Cn3cncn3)o2)CC1`, the results for the IC50 at Cannabinoid receptor 2 and at Cannabinoid receptor 1 were 1750 nM and 1.51 nM, respectively. The Ratio IC50 in experiment [1] stood at 1160. In the experiment on Mus musculus, this molecule had an Activity of 29.5%.

For the molecule `Cc1c(-c2nnc(C3(C(F)(F)F)CC3)o2)nn(-c2ccc(Cl)cc2Cl)c1-c1ccc(Cl)cc1`, the Activity in the experiment on Mus musculus is 22.8%.

What is called IC50 is the point on the concentration scale where inhibition reaches its midpoint.
